# Assay outcomes (PubChem BioAssay)
# L major viab = Leishmania major promastigote growth inhibition, primary screen; Leishmania major promastigotes, resazurin fluorescence viability; inhibition, % at 10 µM; 9% of 200,000 active; AID 1063, 2008; in the data active means inhibition above about 50%;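 further: promastigotes grown with compound for 44 hours at 28 °C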
# ROMK primary = ROMK potassium channel modulators, primary screen, cell-based, thallium flux, MLSMR library. ATP-sensitive inward rectifier potassium channel 1 (Homo sapiens), P48048. Tet-inducible ROMK, thallium flux fluorescence; actives lie on both sides. B-score at 10 µM. 2% of 130,000 active. AID 1918, 2009;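 active means signal ratio slope over the read window, or its plate-corrected B-score, at least 3 SD from the plate mean, either direction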;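 further: B-score of the F/F0 ratio slope over 7 to 12 s after thallium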
# Diaph act CS = compounds boosting diaphorase resazurin reduction – biochemical, uHTS, resorufin fluorescence, counter-screen for diaphorase-coupled primary assays, primary screen; Diaphorase/resazurin coupled assay, 16 min; active compounds read high; 1 = vehicle wells, 0 = NADH-free wells; activation factor at 20 µM; 0.005% of 190,000 active;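 active means diaphorase activity raised at least twofold by the compound at 20 µM; inactive means activation factor below 2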
#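 Measured by – red resorufin fluorescence at 544/590 nm excitation/emission · Test system – Clostridium kluyveri diaphorase, purified enzyme · Incubation – reaction time 16 min, room temperature · Buffer or medium – 50 mM HEPES pH 7.4 with 4.542 mM MgCl2, 0.005% Tween 20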
# Cl transport mod = KCC2 cotransporter modulators, thallium flux, primary screen, cell-based, HEK293 KCC2, FluoZin-2 fluorescence, MLSMR. AID 1456, 2008. B-score of Tl+ flux slope (higher = more flux/activation; lower = inhibition) at 10 µM. 2.2% of 190,000 active. Solute carrier family 12 member 5 (Homo sapiens), Q9H2X9. KCC2 cells, thallium flux FluoZin-2 fluorescence;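 active means thallium flux slope and its plate-corrected score both differing from the plate sample mean at a set confidence after two filtering rounds, in either direction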;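 further: slope of fluorescence scaled to starting intensity during 10 to 20 s after thallium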
# Target sequence (Q9H2X9 whole entry, looked up): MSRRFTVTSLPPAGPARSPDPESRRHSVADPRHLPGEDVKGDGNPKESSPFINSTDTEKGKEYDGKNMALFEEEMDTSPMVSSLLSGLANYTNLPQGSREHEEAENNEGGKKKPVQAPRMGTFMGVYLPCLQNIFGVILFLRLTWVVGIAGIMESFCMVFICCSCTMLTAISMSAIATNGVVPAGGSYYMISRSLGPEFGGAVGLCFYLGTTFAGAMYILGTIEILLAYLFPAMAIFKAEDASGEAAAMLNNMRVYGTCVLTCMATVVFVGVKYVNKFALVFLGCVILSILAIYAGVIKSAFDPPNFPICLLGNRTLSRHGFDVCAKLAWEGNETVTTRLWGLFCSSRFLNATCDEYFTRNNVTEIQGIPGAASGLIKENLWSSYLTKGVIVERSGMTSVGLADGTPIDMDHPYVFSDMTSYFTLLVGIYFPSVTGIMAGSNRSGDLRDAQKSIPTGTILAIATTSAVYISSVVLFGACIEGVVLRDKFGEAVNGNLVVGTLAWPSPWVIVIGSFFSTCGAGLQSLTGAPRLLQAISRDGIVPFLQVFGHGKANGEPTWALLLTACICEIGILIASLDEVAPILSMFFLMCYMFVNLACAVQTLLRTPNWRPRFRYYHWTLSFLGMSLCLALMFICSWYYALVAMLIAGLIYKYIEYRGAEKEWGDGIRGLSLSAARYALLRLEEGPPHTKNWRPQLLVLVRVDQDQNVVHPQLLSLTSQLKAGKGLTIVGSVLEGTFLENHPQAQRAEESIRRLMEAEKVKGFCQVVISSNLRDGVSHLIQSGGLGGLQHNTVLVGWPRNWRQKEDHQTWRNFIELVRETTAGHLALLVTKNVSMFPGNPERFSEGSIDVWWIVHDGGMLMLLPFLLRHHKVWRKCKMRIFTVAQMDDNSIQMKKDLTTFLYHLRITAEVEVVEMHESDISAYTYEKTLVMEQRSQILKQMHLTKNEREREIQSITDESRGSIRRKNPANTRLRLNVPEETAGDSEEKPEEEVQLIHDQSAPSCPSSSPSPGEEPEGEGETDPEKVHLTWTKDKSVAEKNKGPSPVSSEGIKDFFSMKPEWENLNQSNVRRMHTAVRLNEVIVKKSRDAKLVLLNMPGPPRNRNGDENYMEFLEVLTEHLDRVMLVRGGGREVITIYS
# WT yeast gro inh = growth inhibition of WT strain, primary screen, mitochondrial fusion inhibitor project, WT and mutant strains, chemical genetic; 2.1% of 190,000 active; AID 1362, 2008; mitochondrial fusion phenotypic screen; inhibition, % at 10 µM; in the data active means inhibition above about 58%; tested in S. cerevisiae
# Diaphorase inh = diaphorase inhibitors and chemical oxidizers, primary screen, counter-screen for diaphorase-coupled primary assays, biochemical, uHTS, resorufin fluorescence; inhibition, % at 20 µM; 0.69% of 190,000 active; diaphorase resazurin-to-resorufin fluorescence, NADH, 16 min; bacterial (C. kluyveri) enzyme, not human;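 active means primary screen inhibition at 20 µM above a set limit, cut at about 50% in these data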;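 further: plate controls were DMSO with full reaction for no effect and wells lacking NADH for full effect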
#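 System: Diaphorase enzyme from Clostridium kluyveri | Amount: Enzyme working solution with 0.14 U/mL diaphorase | Benchmarks: No-NADH positive control and DMSO neutral control | Signal: Fluorescence of resorufin formed from resazurin, Ex 544/Em 590 nm | Schedule: 16-min room-temperature incubation before reading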
# KCC2 sec1 = KCC2 modulators in sodium-free buffer, confirmation, cell-based, HEK293 KCC2, thallium flux, secondary assay. shares compounds with Cl transport mod. FluoZin2 fluorescence; active compounds read high. normalised thallium flux (F/F0 slope) at 10 µM. 15% of 3,700 active;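 active means thallium flux slope above the same plate's solvent-only control mean plus 3 SD; inconclusive means the two replicate wells disagree; inactive means no significant difference from solvent-only control wells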
# KCC2 bumet counter = thallium flux persisting under bumetanide in KCC2 cells, confirmation, counter-screen for KCC2 modulator project, cell-based, HEK293 KCC2, FluoZin2, secondary assay 3. 49% of 3,700 active. normalized thallium flux at 10 µM. shares compounds with Cl transport mod. HEK293-KCC2 + bumetanide/ouabain; active compounds read high;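 active means thallium entry rate above the same plate's blocked-transporter control wells by more than 3 SD; inconclusive means the two repeat wells disagree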;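 further: raw slope of fluorescence over initial fluorescence between 10 and 20 s after thallium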
# KCC2 secondary2 = KCC2 modulators without ouabain present, confirmation, cell-based, HEK293 KCC2, thallium flux, FluoZin2, secondary assay 2; shares compounds with Cl transport mod; thallium flux FluoZin2 fluorescence; actives lie on both sides; F/F0 rise rate, 10–20 s post-thallium; normalized thallium flux at 10 µM; 23% of 3,700 active;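 active means thallium flux slope more than 3 SD above or below the plate's solvent-only control mean, mostly below; inconclusive means the two repeat wells disagreed; inactive means no significant shift from solvent-only controls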;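 further: raw slope with 0.1% DMSO as baseline and bumetanide as block control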
# HEK293 Tl flux = thallium flux modulation in parental HEK cells, confirmation, counter-screen for KCC2 modulator project, cell-based, counterscreen 1; shares compounds with Cl transport mod; HEK293 parental cells, thallium flux FluoZin2, ouabain; baseline-ratio fluorescence slope, 10–20 s after thallium; thallium flux rate (normalised fluorescence) at 10 µM; 46% of 3,700 active;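 active means thallium flux rate significantly above the same plate's solvent-only control wells, beyond their mean plus 3 SD; inconclusive means the two replicate wells gave conflicting results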
# KCC2 ouabain = KCC2 inhibitors and activators, ouabain retest, confirmation, HEK-KCC2 cells; shares compounds with Cl transport mod; HEK293-KCC2, thallium flux FluoZin2 fluorescence; bidirectional: low = inhibitor, high = activator; raw Tl+ flux slope (below DMSO = inhibition, above = activation) at 10 µM; 48% of 3,700 active;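 active means thallium flux slope beyond 3 SD from same-plate DMSO control mean in most replicates, usually higher, sometimes lower; inconclusive means repeat tests gave conflicting results; inactive means no significant difference from controls in most replicates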;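 further: slope of initial-normalized fluorescence between seconds 10 and 20 after thallium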
# HEK293 Tl flux2 = native HEK Tl+ uptake effects, second counter-screen – HEK cells, counterscreen 2, counter-screen for KCC2 modulator project, confirmation; shares compounds with Cl transport mod; HEK293 parental, thallium flux FluoZin-2 fluorescence slope; thallium flux slope at 10 µM; 33% of 3,700 active; AID 1718, 2009;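 active means thallium flux slope above the same plate's solvent-control mean plus 3 SD in both duplicate wells; inconclusive means duplicate wells that disagreed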;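 further: run without ouabain in cells lacking the KCC2 cotransporter; slope of fluorescence scaled to its starting value between 10 and 20 s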
# Starred values were filed as active, the others as inactive; ? = inconclusive; . = not tested or not shown. This is a sample that favours compounds with a hit; in the whole collection about 12% have one here.
SMILES,L major viab,ROMK primary,Diaph act CS,Cl transport mod,WT yeast gro inh,Diaphorase inh,KCC2 sec1,KCC2 bumet counter,KCC2 secondary2,HEK293 Tl flux,KCC2 ouabain,HEK293 Tl flux2
CN(c1ccc(F)cc1)S(=O)(=O)c1ccc(Cl)c(C(=O)Nc2ccc3c(c2)CCC3)c1,4,.,0.7,-4,-1,29,.,.,.,.,.,.
Cc1ccc(CNC(=O)COC(=O)CCC(=O)c2cccs2)cc1,18,-0.98,1,-1.3,-6,0,.,.,.,.,.,.
CN1N=C(C(C)(C)C)CSC1=Nc1ccccc1,.,.,.,-0.32,.,.,.,.,.,.,.,.
CCOc1cc(N(CC)CC)ccc1/C=C(/C#N)c1nc2ccccc2[nH]1,80*,.,0.8,.,-2,24,0.0077*,-0.0033*,0.029,?,0.0081*,0.011
COc1cccc(NC(=O)CC2SC(=Nc3ccccc3)NC2=O)c1 (centres undefined),6,-0.85,0.9,.,-12,12,.,.,.,.,.,.
CCOc1cc(CNCCc2ccc(S(N)(=O)=O)cc2)cc(Cl)c1OCc1ccccc1,101*,-2.3,0.9,.,12,6,?,0.0046,0.031,0.0081,0.017,0.011
O=C(Cc1cccs1)NCc1cccc(F)c1,-1,1.8,0.9,0.018,5,6,.,.,.,.,.,.
COc1cc(OC)cc(C(=O)NC(=S)NNC(=O)[C@H]2C[C@@H]2c2ccccc2)c1,.,.,.,59*,.,.,0.023*,0.078*,0.043*,0.033*,0.059*,0.016*
Cn1c(NCC2CCCO2)nc2c1c(=O)n(Cc1ccccc1)c(=O)n2C (centres undefined),-4,0.26,0.9,.,-15,11,.,.,.,.,.,.
COc1ccc2nc(NC(=O)CSc3nnc(-c4ccoc4C)n3C)sc2c1,22,.,0.8,-3.8*,0,23,0.0074,?,0.032,0.0043,0.015*,0.011
Cc1ccc(-c2nn(-c3ccccc3)cc2/C=N/n2c(-c3cccs3)n[nH]c2=S)cc1,.,-0.037,.,4.6*,.,.,0.011,0.0094*,0.03,0.018*,0.021,0.012
CCN(CC)S(=O)(=O)c1cccc(NC2=NCCCCC2)c1,.,.,.,-0.63,.,.,.,.,.,.,.,.
COc1ccc(S(=O)(=O)N(CCC(=O)O)Cc2ccccc2)cc1,0,0.39,0.9,-3.7*,-13,8,0.0075,0.0047,0.022*,0.0073,0.015*,0.01
CC1CCN(S(=O)(=O)c2ccc(S(=O)(=O)N3CCC4(CC3)OCCO4)cc2)CC1,6,-0.41,0.9,-0.47,-9,12,.,.,.,.,.,.
Cc1n[nH]c(C)c1S(=O)(=O)N(CC(=O)Nc1ccc2c(c1)OCCO2)c1ccc(C(C)C)cc1,56*,.,0.9,-5.1*,-1,10,?,?,0.032,0.0066,0.016*,0.01
CC12CN3CC(C)(CN(C1)C3c1ccc(F)cc1)C2 (centres undefined),-4,-0.85,0.9,0.56,14,6,.,.,.,.,.,.
C=CCNC(=S)N/N=C(\C)c1cccc(OC)c1,13,-0.68,0.9,4.9*,34,6,0.013*,0.043*,0.032,0.015*,0.026,0.012*
c1ccc(-c2noc(CN3CCN(c4ccccc4)CC3)n2)cc1,-3,.,0.8,.,8,18,.,.,.,.,.,.
COc1ccc(CNC(=O)C2COc3ccccc3O2)c(OC)c1 (centres undefined),-4,.,1,.,-15,-4,0.01,0.0057,0.034,0.0042,0.019,0.012
CCOc1cccc2sc(NC(=O)c3ccc(Br)s3)nc12,37,.,0.9,32*,20,10,?,0.056*,0.049*,0.034*,0.038*,0.032*
CCCCNC(=O)C1c2ccccc2Oc2ccccc21,-4,-0.47,1,0.53,5,5,.,.,.,.,.,.
O=C(Nc1nc(-c2cccs2)cs1)c1ccc(Cl)s1,36,.,0.9,3.1*,81*,9,0.0085,0.015*,0.028,0.0086*,0.021,0.0098
Oc1[nH]c2ccccc2c1/C=N/c1nccs1,3,.,0.8,15*,35,19,0.013*,0.023*,0.035,?,?,?
CN(C)NC(=S)Nc1ccc2nc(-c3ccccn3)c(-c3ccccn3)nc2c1,-5,-0.4,0.6,.,-5,36,.,.,.,.,.,.
COC(=O)c1sccc1NC(=S)OC,.,.,.,4.7*,.,.,?,0.012*,0.033,0.016*,?,0.013*
CCc1nn(-c2ccccc2)c(=S)c2ccccc12,4,0.87,0.7,-0.97,1,27,.,.,.,.,.,.
Cc1cc2cc3c(cc2nc1SCc1ccc(C(=O)O)cc1)OCCO3,-3,.,0.8,-4.2*,50,20,0.0076,0.098*,?,0.036*,0.035*,0.014*
COc1ccc(C(=O)NCC(=O)NCC(=O)OCc2ccc(Br)cc2)cc1,12,-0.44,1,0.048,2,5,.,.,.,.,.,.
CN(C)CCCNC(=S)Nc1ccc(Br)cc1,.,.,.,1.1,.,.,.,.,.,.,.,.
Cc1ccc(C(=O)NC(=S)N2CC(C)OC(C)C2)cc1[N+](=O)[O-] (centres undefined),-4,.,0.8,.,-4,16,0.018*,0.037*,0.03,0.021*,0.035*,0.013*
